Source: PMC4651454 (Journal of virology & antiviral research, 2014)

Columns and labels:
HCV genotype 1 patients = details: supplemented group, HCV genotype 1, PEG-IFN/RBV; controls 42%, P<0.001; cited from earlier work
[1] = system: JC1-Luc2a (electroporation); assay: JC1-Luc2a transfected; assay type: cell-based; details: Hepatitis C virus
JC1-Luc2a (infection) = assay: JC1-Luc2a infectious virus luciferase assay; assay type: cell-based; details: Hepatitis C virus
in vitro = assay type: cell-based; details: human, CC50 μM (±S.D)
Huh7.5.1 cells [2] = assay: in vitro; assay type: cell-based; details: human, 120 h
[3] = system: full-length genotype 1b replicon; details: ref 20 (Yano et al.); cited from earlier work
HCV = details: ref 23 (Matsumura et al.); cited from earlier work
[4] = system: BM4-5 FEO (genotype 1b) replicon; assay: Synergy of 1,25; assay type: cell-based, hepatitis C virus
HCV core protein = HCV core protein immunoblot in JC1-Luc2a electroporated Huh7.5.1 cells; assay type: cell-based, hepatitis C virus; details: 10 μM 1,25(OH)2D3, 10 IU/mL IFN-α, 72 hours, compared to untreated cells
How it was run: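 Huh7.5.1 cells electroporated with JC1-Luc2a were incubated for 72 h without drug, with 10 µM 1,25(OH)2D3, with 10 IU/mL IFN-α, or with both. Confluent plates were trypsinized, counted and lysed in equal RIPA volumes. Each condition was run in triplicate. Lysates were run on 12% Bis-Tris SDS-PAGE and transferred to nitrocellulose. Core (anti-core, epitope aa 7-50) and β-actin were detected with goat anti-mouse IgG, and band density was quantified.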

Huh7.5.1 cells [5] = assay: Microarray gene expression; assay type: cell-based, human
How it was run: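 Huh7.5.1 cells were JC1-Luc2a-transfected or mock-transfected, cultured 4 days, then plated. 1,25(OH)2D3 was added at staggered times to give 6, 12, 24, 72 or 120 h exposures, with RNA harvested at 120 h (day 9). Biotinylated cRNA (250 ng total RNA input; 750 ng hybridized) was run on HumanHT-12 v4 chips, 18-20 h at 58°C, with Cy3 detection. Data were LOESS-normalized and compared against uninfected untreated cells.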

[6] = system: HCV infected Huh7.5.1 cells; assay: RT-qPCR of selected genes in HCV infected cells; assay type: cell-based, human; details: 10 μM, over IFN-α treated cells (p=0.032)
How it was run: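 HCV-infected Huh7.5.1 cells were prepared as for the microarray and treated for 6 or 72 h with 1,25(OH)2D3 (4 or 10 µM) and IFN-α (1 or 10 IU/mL), alone or combined. Cultures were run in triplicate. RNA was reverse-transcribed and measured by TaqMan RT-qPCR in duplicate reactions, normalized to GAPDH. Fold change versus untreated infected culture was calculated by 2^-ΔΔCt. Means with 1 standard deviation were compared by Student t-test.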

Compound	EC50 ([1]; 72 h) [µM]	EC50 ([1]; 120 h) [µM]	EC50 (JC1-Luc2a (infection); 72 h) [µM]	EC50 (JC1-Luc2a (infection); 120 h) [µM]	CC50 at 72 h (in vitro) [µM]	CC50 (Huh7.5.1 cells [2]) [µM]	HCV core protein expression by immunoblot (HCV core protein)	other results
C=C1CC[C@H](O)C/C1=C/C=C1\CCC[C@]2(C)[C@@H]([C@H](C)/C=C/[C@H](C)C(C)C)CC[C@@H]12 [vitamin D]	–	–	–	–	–	–	–	SVR rate (HCV genotype 1 patients): 86%
C=C1CC[C@H](O)C/C1=C/C=C1\CCC[C@]2(C)[C@@H]([C@H](C)CCCC(C)C)CC[C@@H]12 [Vitamin D3]	13	12.6	3.44	2.78	50.3	54.9	–	–
C=C1CC[C@H](O)C/C1=C/C=C1\CCC[C@]2(C)[C@@H]([C@H](C)/C=C/[C@H](C)C(C)C)CC[C@@H]12 [Vitamin D2]	18.6	21.4	5.72	4.41	53.9	41.9	–	EC50, inhibition of HCV RNA replication [3]: 1.6 µg/mL
C=C1CC[C@H](O)C/C1=C/C=C1\CCC[C@]2(C)[C@@H]([C@H](C)CCCC(C)(C)O)CC[C@@H]12 [25(OH) D3]	–	–	–	–	–	–	–	Inhibition of HCV in culture (in words) (HCV): inhibited HCV in culture
IFN-α	–	–	–	–	–	–	Mild reduction	EC50 (used for synergy dosing) ([4]; BM4-5 FEO genotype 1b replicon): 1 IU/mL
C=C1/C(=C\C=C2/CCC[C@]3(C)[C@@H]([C@H](C)CCCC(C)(C)O)CC[C@@H]23)C[C@@H](O)C[C@@H]1O [1,25(OH)2D3, 1,25-dihydroxyvitamin D3]	2.92	2.95	1.19	1.07	17.3	22.8	Mild reduction	EC50 ([4]; Hepatitis C virus, GETYPE1B, BM4-5, read-out: EC50 (used for synergy dosing)): 1 µM; HIF1a expression (Huh7.5.1 cells [5]; HCV naïve cells): strongly up regulated; GPR37 expression (Huh7.5.1 cells [5]; progressive in vitro exposure): markedly up regulated; CCL20 gene expression (Huh7.5.1 cells [5]; shortly after treatment): higher gene expression; SLC30A10 expression (Huh7.5.1 cells [5]; uninfected and infected cells): increased; HIF1a mRNA expression, RT-qPCR [6]: up-regulation
